# Screening data: PubChem BioAssay, several laboratories
# Hits are enriched below; roughly 9.6% of the tested compounds scored in any of these assays.
# MT stabilize HCS: microtubule stabilizers in HeLa cells | AID 2205 | 200,000 tested, 0.83% active | % tubulin-high responders, % at 10 µM | HeLa tubulin immunostaining HCS, 24 h; share of cells brighter than vehicle mean+2SD;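 active = plate Z-score above 3 for both tubulin-high and condensed-nucleus cell shares, with cell loss under 80%, at 10 µM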;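 also: anti alpha tubulin signal scored within the nucleus-defined area of each cell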
# Lmaj promast: Leishmania major promastigote growth inhibition; Leishmania major promastigotes, resazurin fluorescence viability; inhibition, % at 10 µM; 200,000 tested, 9% active; AID 1063; in the data active = inhibition above about 50%;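 also: promastigotes grown with compound for 44 hours at 28 °C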
# BaF3 parental: parental Ba/F3 viability inhibition as JAK2V617F counter-screen; CellTiter-Glo ATP luminescence; inhibition, % at 5.6 µM; 220,000 tested, 1.1% active;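 active = inhibition above a per-campaign cutoff, the mean inhibition of all tested compounds plus 3 SD, cut at about 27% in these data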
# bCat nuc transl: modulators of beta-catenin nuclear translocation | HeLa beta-catenin nuclear translocation, immunofluorescence imaging | nuclear translocation activity, % at 5 µM | 190,000 tested, 0.3% active;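 active = nuclear translocation activity above 50% at 5 µM, with a well cell count of 50 or more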;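 also: per-cell ratio of nuclear to cytoplasmic median beta-catenin stain intensity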
#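 Read-out: Nuclear/cytoplasmic beta-catenin signal ratio, % activation | Assay system: Human HeLa cell line | Times: 24 h compound exposure at 37°C, 5% CO2 | Signal: Fluorescence imaging of beta-catenin antibody stain plus DAPI | Dosing: 5 µM primary, 0.02–20 µM confirmation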
# Ba/F3 V617F tox: lowers viability of Ba/F3 cells expressing EpoR and JAK2V617F | ATP luminescence | inhibition, % at 5.6 µM | 220,000 tested, 1.1% active | AID 1446;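 active = inhibition above the campaign mean plus 3 SD over all tested compounds, cut at about 24% in these data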;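 also: cytokine-independent growth of Ba/F3 cells driven by EpoR plus mutant JAK2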
# APP 5UTR inh: APP translation inhibition | inhibition, % at 2 µM | 190,000 tested, 0.82% active | SH-SY5Y APP 5'UTR-luciferase reporter, luminescence;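 active = inhibition above a set limit, derived from the sample mean plus 3 SD, cut at about 45% in these data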
# A number is an active result; - = inactive; . = no result given.
SMILES,MT stabilize HCS,Lmaj promast,BaF3 parental,bCat nuc transl,Ba/F3 V617F tox,APP 5UTR inh
CCOc1ccc(NC(=O)Cn2nnc(-c3ccccc3NC(=O)CC)n2)cc1,-,-,-,-,-,-
CC1(C)CC(=O)C=C(NNC(=O)OC(C)(C)C)C1,-,-,-,-,-,-
Cc1ccc(CC(=O)Nc2ccncc2)cc1,-,-,42,-,36,-
CCC(CC)C(=O)c1c[nH]c(C(=O)NCc2ccccn2)c1,-,-,-,-,-,-
COc1ccc(C(=O)/C=C/c2ccc(OC)c(CN3CCOCC3)c2)cc1,-,86,-,-,-,-
Cc1ccc(F)c(NC(=O)/C(C#N)=C(\O)c2ccc(C(C)(C)C)cc2)c1,-,-,-,-,-,-
Cc1cc(NC(=O)c2ccc(C)s2)n(-c2ccccc2)n1,-,-,-,.,-,-
CCS(=O)(=O)N1CCN(c2ccccn2)CC1,-,92,-,.,-,-
Cc1cc[n+](C2=C([O-])c3ccccc3C(=O)/C2=N\S(=O)(=O)c2cccs2)cc1C,-,-,-,-,-,-
Cc1ccc([C@H]2C(C#N)=C(N)Oc3cc(C)oc(=O)c32)o1,-,100.0,-,-,-,-
O=[N+]([O-])c1cc(/C=N/O)ccc1Sc1ccccc1,-,78,-,-,-,-
CC1(C)CC1C(=O)Nc1ccc([N+](=O)[O-])cc1Br (configuration not stated),-,-,-,-,-,-
O=C1CSC(=S)N1N1C(=O)c2cccc([N+](=O)[O-])c2C1=O,-,-,-,-,-,-
C=CCn1c(C)cc(-c2csc(NC)n2)c1C,-,96,-,-,-,-
CC(=O)Nc1ccc(NC(=O)C(C)Oc2ccc(Cl)cc2Cl)cc1 (configuration not stated),-,57,-,-,-,-
COc1ccc(OC)c(C2(O)CSC(=Nc3cccnc3)N2Cc2ccco2)c1 (configuration not stated),-,-,-,-,-,-
Cc1ccc(-c2nnc(N3CC(C)OC(C)C3)c3ccccc23)cc1 (configuration not stated),-,-,-,-,-,-
CSc1nsc(SCC(=O)Nc2nc3ccccc3s2)n1,-,62.6,-,-,-,-
O=C(C1=C[C@H](c2coc3ccccc3c2=O)C[C@H](OCCCCO)O1)N1CCOCC1,-,-,-,-,-,-
O=C(CC(c1ccccc1)c1ccccc1)Nc1ccc(Cl)cn1,53,-,-,-,-,-
O=Cc1cn(CC(=O)Nc2ccc3c(c2)OCO3)c2ccccc12,-,-,-,-,-,-
COc1ccccc1CN1CCCC(C(=O)N(C)Cc2ccccc2)C1 (configuration not stated),-,52.4,-,-,-,-
COc1cc(CCC(=O)O)on1,.,.,-,-,-,.
Cc1oc(-c2ccc(Cl)cc2)nc1CS(=O)CC(=O)NCCCN(C)C1CCCCC1 (configuration not stated),-,100,-,-,-,-
O=C(/C=C/c1ccc(Br)o1)Nc1nnc(C2CC2)s1,.,.,-,-,-,.
SMILES,MT stabilize HCS,Lmaj promast,BaF3 parental,bCat nuc transl,Ba/F3 V617F tox,APP 5UTR inh
CCC1Oc2ccc(C)cc2N(CC(=O)NCc2cccs2)C1=O (configuration not stated),-,-,-,-,-,-
O=C(CN1C(=O)COc2ccccc21)N(Cc1cccnc1)Cc1cccc(F)c1,-,94.6,-,-,-,-
O=C(CCCSc1ccccc1)Nc1nc(-c2ccccn2)cs1,-,100,-,.,-,-
COc1ccc2cc3cc(C(=O)NCCc4ccc(OC)c(OC)c4)oc3nc2c1,-,-,-,-,-,-
Cc1ccc(S(=O)(=O)N2CCCCC2)cc1NC(=O)C1CC(=O)N(Cc2ccccc2)C1 (configuration not stated),-,53,-,-,-,-
O=C(NCc1ccco1)c1sc2cc(F)ccc2c1Cl,-,-,-,-,-,-
COc1cccc(C2NC(=O)c3ccccc3O2)c1OC (configuration not stated),-,-,-,-,-,-
COC(=O)c1c(C)[nH]c(C)c1-c1ccc(C)cc1,-,94,-,.,-,-
COC(=O)c1sccc1NC(=O)CC1C(=O)NCCN1C(=O)Nc1cc(Cl)ccc1OC (configuration not stated),.,.,-,-,-,.
CC[N+](CC)(CC#Cc1ccccc1)CC#Cc1ccccc1,.,.,66.8,-,89.3,.
